The sample as a whole holds a higher share of hits than the screen did.
Calb biofilm kill: mixtures killing C. albicans biofilm | C. albicans biofilm persisters + clotrimazole, fluorescence viability; primary screen in compound mixtures of four per well | inhibition, % at 7.6 µM | actives 0.02% (n = 120,000) | AID 1242;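 active = inhibition above 30.3% in the primary screen of four-compound pools, then above 30% when the compound was retested; inconclusive = passed the primary limit but could not be retested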;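 also: compounds exposed to preformed 24 h biofilms for 48 h; 0% = untreated biofilm control and 100% = clotrimazole plus chlorhexidine kill blank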
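Test system: C. albicans CAF4-2 wild-type biofilms; buffer or medium: RPMI/MOPS medium, pH 7.0; schedule: 24 h biofilm formation, then 48 h compound exposure, 37 °C; detection: Alamar Blue fluorescence; measure: percent inhibition of biofilm viability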
ROMK primary: modulates human ROMK potassium channel activity. actives 2% (n = 130,000). Tet-inducible ROMK, thallium flux fluorescence; actives lie on both sides. P48048. B-score at 10 µM. AID 1918;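 active = signal ratio slope over the read window, or its plate-corrected B-score, at least 3 SD from the plate mean, either direction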;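 also: B-score of the F/F0 ratio slope over 7 to 12 s after thallium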
Target sequence (P48048 whole entry, looked up): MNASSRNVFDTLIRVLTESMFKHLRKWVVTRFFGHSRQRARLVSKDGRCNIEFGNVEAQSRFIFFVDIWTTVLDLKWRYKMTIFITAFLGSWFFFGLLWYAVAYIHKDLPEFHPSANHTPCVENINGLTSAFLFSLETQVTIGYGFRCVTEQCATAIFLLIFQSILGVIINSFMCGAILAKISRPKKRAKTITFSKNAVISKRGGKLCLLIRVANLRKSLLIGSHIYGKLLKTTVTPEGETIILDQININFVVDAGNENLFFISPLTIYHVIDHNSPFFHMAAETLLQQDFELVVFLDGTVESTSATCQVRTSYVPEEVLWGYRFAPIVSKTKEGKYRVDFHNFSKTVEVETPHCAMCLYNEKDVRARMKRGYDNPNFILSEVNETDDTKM
Pf gametocyte: kills late stage P. falciparum gametocytes. P. falciparum stage V gametocytes, ATP luminescence, 24 h. inhibition, % at 10.9 µM. actives 0.065% (n = 150,000). AID 743093;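 active = inhibition above the mean plus 3 SD of compounds within the control limits, set per campaign, cut at about 38% in these data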;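 also: 0% = DMSO wells and 100% = medium only without gametocytes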
ROMK hit retest: confirmation of human ROMK potassium channel modulators; shares compounds with ROMK primary; ROMK thallium flux, fluorescence ratio; hits give low values; normalized thallium flux (F/F0 slope) at 10 µM; actives 54% (n = 3,000); AID 1917;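 active = Flux at 10 µM at least 3 SD below or above vehicle control mean in one or both replicates; inconclusive = no clear call, values can overlap the other calls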
* hit, by the source's call; ? = inconclusive; . = no result shown.

SMILES | Calb biofilm kill | ROMK primary | Pf gametocyte | ROMK hit retest
Cc1onc(-c2ccccc2)c1CNC(=O)Nc1ccccc1 | 28.6 | . | -20.3 | .
O=C(NC1CCCCCC1)C1CCCN(S(=O)(=O)c2cccs2)C1 (centres undefined) | . | . | -1.4 | ?
COc1ccc(NC(=O)c2sc3nc(Cc4ccccc4)cc(C(F)(F)F)c3c2N)cc1OC | 5.8 | . | -14.4 | .
C/C(=N/NC(=O)c1cc(-c2ccc(Cl)s2)[nH]n1)c1ccco1 | 9.5 | -0.0295 | 8.1 | .
CCCCCCNc1nc(-c2ccc(OC)cc2)c(CCC(=O)O)s1 | 15.0 | . | -7.8 | .
CCOC(=O)c1c(CSC(=N)N)n(-c2ccc(Br)cc2)c2cc(Br)c(OC(C)=O)cc12 | 18.4 | -5.21* | . | 0.0451*
N#C/C(=C\c1cccc(Cl)c1)c1n[nH]c(Cn2cncn2)n1 | . | -2.59* | . | 0.053*
CC(=O)c1c(C)nn(C(C)CC(=O)O)c1C (centres undefined) | . | . | 15.4 | 0.0764
O=C(/C=C/c1ccco1)Oc1cccc2cccnc12 | 13.0 | . | -9.4 | .
CC(C)(C)c1cnnn1-c1ccc(C=O)cc1 | -5.7 | -0.74 | . | .
Brc1ccc2c(c1)CNc1c(ncnc1N1CCOCC1)O2 | . | . | -16.0 | 0.0819
Cc1ccc2[nH]c(-c3cccc(F)c3)cc(=O)c2c1 | 21.7 | 3.07* | -4.5 | 0.0834
Cc1ccccc1COc1ccc(-c2nnn(CC(=O)O)n2)cc1 | . | . | 6.5 | .
CC(C(=O)O)N1C(=O)c2ccccc2C1=O (centres undefined) | . | 2.86* | 8.1 | 0.0778
CCOc1ccc(N2C(=O)C3ON(C)C(c4ccc([N+](=O)[O-])cc4)C3C2=O)cc1 (centres undefined) | 19.8 | . | -10.6 | .
COc1ccc(OC)c(N(CC(N)=O)S(=O)(=O)c2ccc(OC)c(OC)c2)c1 | . | . | 8.9 | .
O=c1cc(C(F)(F)F)[nH]c2c(OC(F)(F)F)cccc12 | 9.4 | . | -5.5 | .
COC(=O)CN1C(c2cccc(Cl)c2)=Nc2ccc(Cl)cc2C1c1ccccc1 (centres undefined) | 7.8 | . | . | 0.0547*
CCCCc1ccc(S(=O)(=O)NCCc2ccncc2)cc1 | . | . | -34.5 | 0.0625*
CN(C(=O)c1c(Br)cnn1C)C12CC3CC(CC(C3)C1)C2 | 20.5 | -0.76 | 4.3 | .
C=CCn1c(SCC(=O)NC(=O)c2cccc([N+](=O)[O-])c2)nnc1-c1ccccc1F | 11.5 | -0.282 | . | .
C/C(CC(=O)N(C(C)C)C(C)C)=N\NC(=O)c1ccccc1Br | 6.7 | -0.0487 | . | .
N=C1/C(=C\c2coc3ccccc3c2=O)C(=O)N=C2SC=CN12 | 21.7 | . | -3.0 | 0.0377*
C=CCN1C(=O)/C(=C\c2ccc(Cl)cc2)N=C1SCC(=O)NCCC | . | 2.61 | . | .
OC(COCc1ccc(Cl)cc1)CN1CCc2ccccc2C1 (centres undefined) | 9.4 | -1.49 | 5.8 | .
SMILES | Calb biofilm kill | ROMK primary | Pf gametocyte | ROMK hit retest
COCCN(CCOC)C(=S)Nc1cc(S(=O)(=O)N(C)C)ccc1C | 10.5 | 4.33* | 2.3 | 0.0822
CC(=O)OCC(OC(C)=O)C(OC(C)=O)C(OC(C)=O)C(=O)Nc1ccc(C)cc1 (centres undefined) | . | . | . | 0.0873
CCCN1C(=O)/C(=C\C=C2/C=CN(CC)c3ccccc32)SC1=S | -3.0 | . | -17.8 | .
COc1ccc(C(=O)Nc2ccc(S(=O)(=O)Nc3nccc(C)n3)cc2)cc1[N+](=O)[O-] | . | . | 11.3 | .
CCC(NC(=O)Nc1nccs1)(C(F)(F)F)C(F)(F)F | . | -0.0106 | . | .
CCN(C1CCCCC1)S(=O)(=O)c1cc(C)ccc1OC | . | -1.65 | . | .
Cc1cccc(-c2nc(CN3CCCC(C(=O)NC4CCCCC4)C3)c(C)o2)c1 (centres undefined) | . | -2.46* | -9.6 | 0.0664*
COCC(COS(N)(=O)=O)Cc1ccccc1 (centres undefined) | . | . | 0.0 | .
Cc1nnsc1-c1onc(C)c1C(=O)O/N=C/c1ccc(Cl)cc1 | 15.8 | . | -1.0 | .
COc1ccc(S(=O)(=O)NCC(c2cccnc2)N2CCN(c3ccccc3)CC2)cc1C (centres undefined) | . | -0.0922 | . | .
CC(=O)O/N=C1\C(=O)N(Cc2ccc(C)cc2)c2ccccc21 | 13.0 | -5.22* | 20.9 | 0.0635*
O=[N+]([O-])c1cccc(-c2n[nH]c(=S)n2-c2ccc(Br)cc2)c1 | 15.8 | 0.487 | -19.5 | .
COc1ccc(CN2CCC(C(=O)c3ccc(Cl)cc3)CC2)cc1 | . | . | 12.7 | .
COC(=O)c1sccc1NC(=O)COc1ccc(F)cc1Cl | 11.0 | -0.649 | . | .
CCN(CC)C(=O)COc1ccc(S(=O)(=O)N2CCCC2)cc1 | . | . | -4.0 | .
NC(Cc1c[nH]c2ccccc12)C(=O)NCc1ccccc1 (centres undefined) | . | . | -7.7 | .
CCOC(=O)[C@@H]1[C@H]2COc3ccccc3[C@@H]2N2C(=O)N(c3ccc(Cl)cc3)C(=O)[C@]12C | . | . | -2.2 | .
O=C1CCN(Cc2ccc([N+](=O)[O-])cc2)CCN1[C@H](CO)c1ccccc1 | . | . | -0.6 | .
CCOC(=O)Cn1c(=N)n(CCOc2ccc3ccccc3c2)c2ccccc21 | . | -4.17* | . | 0.0561*

Screening data deposited in PubChem by several laboratories.
